HSF1 inhib = HSF1 inhibition. NIH3T3-HGL HSE-luciferase, MG132-induced, luminescence 8 h; active compounds read low. activity change, negative = inhibition, % at 7.5 µM (by protocol). 300,000 compounds, 0.77% hits. AID 2098;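 active means more than half of replicate wells show activity change below -50%, luminescence cut by over half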;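 further: luciferase reports HSF-1 transcriptional activity via heat shock element; 0% = median of DMSO wells and -100% = zero luminescence signal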
HCV core dimer = blocks dimerization of HCV core protein. TR-FRET GST/Flag-core106 dimerization, 1536-well. inhibition, % at 5 µM. 300,000 compounds, 0.33% hits. AID 1899;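 active means inhibition above the mean of all tested compounds plus 3 SD, set per screening campaign, cut at about 45% in these data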
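System: GST/Flag-tagged HCV core106 proteins. Incubation: compound-protein-antibody incubation 4 h at 22.5 °C. Technique: HTRF with 340 nm excitation, 617/671 nm emission. Medium: KF-containing HEPES buffer, pH 7.45, DTT, CHAPS, BSA. Read-out: inhibition (%) from 671 over 617 nm ratio. Also added: Eu(K)-anti-GST 90 ng/mL plus XL665-anti-Flag 1 µg/mL.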
NS3 helicase inh = HCV NS3 helicase inhibition. NS3 helicase DNA unwinding, Cy5 molecular beacon fluorescence. inhibition, % at 10.9 µM. 290,000 compounds, 0.56% hits. AID 1800;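 active means inhibition above the mean of all tested compounds plus 3 SD, set per campaign, cut at about 35% in these data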;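 further: 0% = DMSO wells and 100% = thioflavine S control wells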
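Material: hepatitis C virus NS3 helicase domain fragment enzyme; measured by: Cy5 fluorescence, 0 and 60 min reads; control set: DMSO and thioflavine S; incubation: 60 min unwinding reaction at 25 °C after ATP addition; read-out basis: % inhibition from 60/0 min fluorescence ratio, DMSO 0%, thioflavine S 100%; repeats: singlicate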
DNA FID counter = fluorescent intercalator displacement, NS3 helicase counter-screen; DNA fluorescent intercalator displacement, fluorescence; inhibition, % at 7.9 µM; 290,000 compounds, 0.17% hits; in the data active means inhibition above about 37%;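 further: 0% = vehicle and 100% = reference compound; higher means more ethidium bromide displaced from hairpin DNA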
HSF1 activator = increases HSF-1 driven luciferase reporter signal; NIH3T3-HGL HSF-1 luciferase reporter, MG132, 8 h; 100% = twice DMSO control signal; activation, % at 9 µM; 300,000 compounds, 1.7% hits;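 active means mean replicate activation of at least 50% with a set share of replicates each reaching 50%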;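 further: 0% = median of the neutral control wells and 100% = twice that signal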
HSP90 inh = HSP90 refolding inhibition in rabbit reticulocyte lysate. luciferase refolding luminescence, 3 h. inhibition, % at 5.6 µM. 290,000 compounds, 0.91% hits;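 active means inhibition above the screen-wide mean plus 3 SD, computed separately per campaign, cut at about 16% in these data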;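 further: 0% = DMSO wells and 100% = 60 µM geldanamycin wells; inhibitors lower the luminescence because luciferase stays unfolded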
Active calls of the source: *; / = not tested or not shown. Rows were chosen to be rich in hits. Some 3.9% of all compounds tested hit in one or more screens of this group.

SMILES	HSF1 inhib	HCV core dimer	NS3 helicase inh	DNA FID counter	HSF1 activator	HSP90 inh
COc1ccc2nc(C)cc(NCc3ccc(F)cc3)c2c1	-6	-9	-53	7	-26	9
Cn1c(=O)cc(OCCCC(=O)NC2CCCC2)c2ccccc21	23	0	11	-23	56*	-3
Cn1cccc1Cc1nnc(SCC(=O)N2CCc3ccccc32)n1CCc1ccccc1	3	3	3	-40	4	22*
Cc1cc(=O)[nH]c(SCC(=O)c2ccc(F)c(C)c2)n1	-5	1	5	-7	3	-1
COc1ccc(/C(C#N)=C/c2ccccn2)cc1	27	-10	10	-8	68*	4
CC(/C=C1\SC(=S)N(CC(=O)O)C1=O)=C\c1ccccc1	-2	16	18	-8	-16	-5
Cc1cccc(NC(=O)CNC(=O)CN2C(=O)NC3(CCCc4ccccc43)C2=O)c1C (stereo unspecified)	-3	4	/	/	-1	/
CC(=O)N1CCC(=NNC(=O)c2cccs2)CC1	19	3	4	-5	55*	-11
Cc1cccc(NC(=O)Cn2c(/C=C/c3ccccc3)nc3ccccc32)c1	42	11	-3	-5	55*	1
Cc1[nH]c2ccccc2c1C(=O)Cn1c(=O)oc2ccccc21	33	-1	4	1	76*	3
CC(C)c1nnc(NC(=O)CCC(=O)NCc2ccc(F)cc2)s1	1	6	2	-19	-4	-4
CCn1cc(C(=O)N2CCN(c3ccc([N+](=O)[O-])cc3)CC2)c(=O)c2ccc(C)nc21	-1	-9	3	-37	-14	2
Cc1ccc(NC(=O)NC(=O)CN2CCN(c3ccc(O)cc3)CC2)c(C)c1	-66*	6	-4	-24	-73	-6
CCCN(CCO)Cc1ccc2ccccc2c1	-13	4	3	0	-12	7
Cc1cc(C)nc(NC(=O)c2ccc(C)c([N+](=O)[O-])c2)n1	-72*	-9	-9	2	-81	-5
Cc1cccc(C)c1-n1c(C)cc(/C=C2\NC(=O)NC2=O)c1C	-52*	-4	-1	-25	-62	1
CCN(CC)CCCN1C(=O)c2oc3ccccc3c(=O)c2C1c1cccc(OC)c1OC (stereo unspecified)	31	2	2	-4	67*	-1
CC(=O)Nc1ccc(OCc2nnc(-c3ccc(Cl)cc3)o2)cc1	44	13	7	-11	65*	-1
COc1ccc(/C=N/Nc2nc3ccccc3o2)cc1O	18	-7	-5	-1	33	9
O=C(CN1C(=O)c2ccccc2S1(=O)=O)c1ccccc1F	-52*	-12	16	-10	-61	12
COc1cccc(C(=O)N=c2sc3c(C)ccc(OC)c3n2C)c1	17	-5	/	/	43	/
COc1cc(CC(=O)Nc2ccc(S(=O)(=O)NC3=NCCCCC3)cc2)cc(OC)c1OC	1	-29	-11	-16	-3	-4
COC(=O)c1c(NC(=O)c2nn(C)cc2Cl)sc2c1CCCC2	15	2	-7	0	58*	2
COc1ccc(NC(=O)C(=O)N/N=C\c2ccc(CNC(=O)C(=O)Nc3ccc(C)c(C)c3)o2)c(OC)c1	-4	7	6	-19	-5	-1
CCN(CC)c1ccc(C(=C2C=CC(=[N+](CC)CC)C=C2)c2ccccc2)cc1	95*	/	/	/	95*	/
SMILES	HSF1 inhib	HCV core dimer	NS3 helicase inh	DNA FID counter	HSF1 activator	HSP90 inh
COc1ccc(N2CC(C(=O)Nc3nnc(C4CCCCC4)s3)CC2=O)cc1 (stereo unspecified)	-62*	18	-3	-44	-70	0
CC1=C(C(=O)OCC2CCCO2)C(c2ccsc2)C2=C(CCCC2=O)N1 (stereo unspecified)	-4	0	12	-12	-3	2
Cc1oc(C)c2c(=O)ccc3c(c12)OC(N)=C(C#N)C3c1ccccc1 (stereo unspecified)	-3	16	29	-18	-13	-3
Cc1ccc(NC(=O)C(C)NC(=O)OCc2ccccc2)cc1C (stereo unspecified)	-2	-3	1	-16	8	2
CC1CCc2nc(NC(=O)C3CC3)sc2C1 (stereo unspecified)	9	5	9	0	13	1
CCCN1CCN(CCCNC(=S)Nc2ccc3nc(N4CCN(CC)CC4)cc(C)c3c2)CC1	0	-2	15	37*	1	1
O=S(=O)(c1ccc(-c2ccon2)s1)N1CCN(c2ccccn2)CC1	7	0	2	-6	22	4
CSc1nc(N(C)CCO)c2sc3nc(-c4ccco4)c4c(c3c2n1)CCC4	7	80*	19	-22	5	-4
Cc1ccc(OCCSc2ncccn2)c(C)c1	36	/	4	-3	62*	2
S=c1nccc(-c2ccc3c(c2)CCO3)[nH]1	1	3	-1	-3	-21	0
Cc1ccc(C(OCC(O)CNCc2ccc(F)cc2)c2ccccc2)cc1 (stereo unspecified)	-1	-4	-51	27	9	3
CC(C)N1CCC(N2CCN(Cc3ccc(-c4ccccc4Cl)o3)CC2CCO)CC1 (stereo unspecified)	2	1	-45	53*	0	4
O=C(CSc1ccc(F)cc1)Nc1ccc(N2CCOCC2)c(Cl)c1	8	1	-11	-13	28	3
O=C(CCC(=O)N1CCc2ccccc21)N1CCc2ccccc21	/	/	-3	0	/	-2
Cc1ccc(C)c(NC(=O)c2ccccn2)c1	10	-3	1	-4	24	0
Cc1ccc(C(=O)Nn2c(N)c(S(=O)(=O)c3ccc(C)cc3)c3nc4ccccc4nc32)cc1	3	4	6	-4	9	6
CCOc1ccc(-c2nnc(SCc3nc4ccccc4[nH]3)n2N)cc1	46	-4	0	-10	63*	-3
COC(=O)CN1C(c2cccc(Cl)c2)=Nc2ccc(Cl)cc2C1c1ccccc1 (stereo unspecified)	42	-3	-7	-15	64*	4
CCCS(=O)(=O)c1nc(S(=O)(=O)c2ccc(C)cc2)c(N2CCCC2)s1	4	2	3	-2	31	3
COc1cccc(-c2cc(C(=O)Nc3cccnc3)no2)c1	33	-8	5	-8	78*	11
O=C(Nc1cccc(S(=O)(=O)N2CCOCC2)c1)c1c2c(nc3ccccc13)CCC2	15	74*	10	-21	11	-1
O=C(CSc1c2c(nc3cc(Cl)ccc13)CCCC2)NCCN1CCOCC1	43	4	0	-3	65*	6
CC(C)C(C)N(Cc1ccc(C(=O)O)cc1)C(=O)c1ccc2ccccc2n1 (stereo unspecified)	18	3	/	/	58*	/

Compound activity from PubChem BioAssay.
